# According to ChEMBL document CHEMBL1131493, “Inhibitors of farnesyl protein transferase. 4-Amido, 4-carbamoyl, and 4-carboxamido derivatives of 1-(8-chloro-6,11-dihydro-5H-benzo[5,6]- cyclohepta[1,2-b]pyridin-11-yl)piperazine and 1-(3-bromo-8-chloro-6,11- dihydro-5H-benzo[5,6]cyclohepta[1,2-b]pyridin-11-yl)piperazine” (J Med Chem, 1998):
# What was measured:
# [1] = In vivo antitumor efficacy in cynomolgus monkeys 0-8 hours after peroral dose of 25 mg/kg expressed as Area under the curve; format: ADME, organism-based, Macaca fascicularis; design: time < 8 hr, dose 25 mg/kg, route oral; conditions: cynomolgus monkey, po
# Summary of the method: (§1)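 Serum pharmacokinetics in nude mice or cynomolgus monkeys after oral (po) or iv dosing. Compounds were given as hydrochloride salts in 20% HPβCD unless otherwise noted. Other formulations were the hydrochloride salt in saline, the micronized free base in 20% HPβCD or corn oil (po) with saline for iv, or the hydrochloride salt in 0.4% methyl cellulose (po).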
# [2] = molecular target: geranylgeranyltransferase type-I (Rattus norvegicus, UniProt P53610+Q04631); test: Inhibition of rat Geranylgeranyl transferase (GGPT); format: protein-complex assay
# [3] = Oral bioavailability in mouse (nude) (dose of 25 mg/kg); format: ADME, organism-based; conditions: in vivo; summary of the method: as §1
# [4] = In vivo antitumor efficacy expressed as maximum plasma concentration after a peroral dose of 10 mg/kg in cynomolgus monkeys; format: ADME, organism-based, Macaca fascicularis; design: dose 10 mg/kg, route oral; conditions: cynomolgus monkey, po; summary of the method: as §1
# Cynomolgus monkey [5] = test: In vivo antitumor efficacy after peroral dose of 25 mg/kg in cynomolgus monkeys expressed as duration for which compound was present above IC50; format: ADME, organism-based, Macaca fascicularis; design: dose 25 mg/kg, route oral; conditions: po; summary of the method: as §1
# Mus musculus [6] = test: In vivo antitumor efficacy after peroral dose of 25 mg/kg in mice expressed as duration for which compound was present above IC50; format: ADME, organism-based; design: dose 25 mg/kg, route oral; conditions: po; summary of the method: as §1
# [7] = (§2) Maximal plasma concentration in nude mice after 25 mg/kg oral dose; format: ADME, organism-based; design: dose 25 mg/kg, route oral; conditions: mouse; summary of the method: as §1
# [8] = (§3) In vivo antitumor efficacy in nude mice 0-24 hr after peroral dose of 25 mg/kg expressed as Area under the curve; format: ADME, organism-based; design: time < 24 hr, dose 25 mg/kg, route oral; conditions: nude, mouse, po; summary of the method: as §1
# Mus musculus [9] = test: as §3; format: ADME, organism-based; design: time < 24 hr, dose 25 mg/kg, route oral; conditions: po, 24 h; summary of the method: as §1
# [10] = In vivo antitumor efficacy in nude mice by injecting a dose of 25 mg/kg iv and serum half-life was determined; format: ADME, organism-based; design: dose 25 mg/kg, route intravenous; conditions: mouse; summary of the method: as §1
# [11] = In vivo antitumor efficacy in cynomolgus monkeys by injecting a dose of 10 mg/kg, as HCl salt in saline solution, perorally and the total drug exposure was determined (0-8 hr); format: ADME, organism-based, Macaca fascicularis; design: time < 8 hr, dose 10 mg/kg, route oral; conditions: cynomolgus monkey, po; summary of the method: as §1
# [12] = In vivo antitumor efficacy in nude mice 0-24 hr after intravenous dose of 25 mg/kg expressed as Area under the curve; format: ADME, organism-based; design: time < 24 hr, dose 25 mg/kg, route intravenous; conditions: mouse; summary of the method: as §1
# Cynomolgus monkey [13] = test: In vivo antitumor efficacy after peroral dose of 10 mg/kg in cynomolgus monkeys expressed as duration for which compound was present above IC50; format: ADME, organism-based, Macaca fascicularis; design: dose 10 mg/kg, route oral; conditions: po; summary of the method: as §1
# [14] = In vivo antitumor efficacy expressed as maximum plasma concentration 0.4 hr after a peroral dose of 25 mg/kg in cynomolgus monkeys; format: ADME, organism-based, Macaca fascicularis; design: dose 25 mg/kg, route oral; conditions: cynomolgus monkey, po; summary of the method: as §1
# [15] = In vivo antitumor efficacy expressed as plasma area under the curve 0.4 hr after a peroral dose of 25 mg/kg in nude mice; format: ADME, organism-based; design: time < 0.4 hr, dose 25 mg/kg, route oral; conditions: mouse, po; summary of the method: as §1
# [16] = In vivo antitumor efficacy expressed as plasma area under the curve 0.4 hr after iv dose of 25 mg/kg in nude mice; format: ADME, organism-based; design: time < 0.4 hr, dose 25 mg/kg, route intravenous; summary of the method: as §1
# [17] = In vivo antitumor efficacy peroral dose of 25 mg/kg expressed as duration for which compound was present above IC50; format: ADME, organism-based; design: dose 25 mg/kg, route oral; conditions: po; summary of the method: as §1
# [18] = as §2; format: ADME, organism-based; design: dose 25 mg/kg, route oral; conditions: mouse; remark: listed apart in the source
# Cynomolgus monkey [19] = test: In vivo antitumor efficacy in cynomolgus monkeys by injecting a dose of 10 mg/kg, as HCl salt in saline solution, perorally and the duration of action was reported; format: ADME, organism-based, Macaca fascicularis; design: dose 10 mg/kg, route oral; conditions: po
# Summary of the method: (§4)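 Cynomolgus monkeys; hydrochloride salt in saline iv, or compound given po (as hydrochloride, as micronized free base in corn oil, or as hydrochloride in 0.4% methyl cellulose, depending on compound).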
# Mus musculus [20] = test: In vivo antitumor efficacy in nude mice by injecting a dose of 25 mg/kg, as HCl salt in solution, perorally and the total drug exposure was determined (0-24hr); format: ADME, organism-based; design: time < 24 hr, dose 25 mg/kg, route oral; conditions: po
# [21] = In vivo antitumor efficacy in nude mice by injecting a dose of 25 mg/kg, as HCl salt in saline solution, iv and the serum half-life was determined; format: ADME, organism-based; design: dose 25 mg/kg, route intravenous; conditions: mouse
# [22] = Oral bioavailability in mouse (nude) (dose 25 mg/kg i.v.); format: ADME, organism-based; conditions: in vivo
# [23] = In vivo antitumor efficacy in nude mice by injecting a dose of 25 mg/kg, as HCl salt in solution, iv and the serum half-life was determined; format: ADME, organism-based; design: dose 25 mg/kg, route intravenous; conditions: mouse
# [24] = as §2; format: ADME, organism-based; design: dose 25 mg/kg, route oral; conditions: mouse; remark: listed apart in the source
# [25] = In vivo antitumor efficacy in cynomolgus monkeys by injecting a dose of 25 mg/kg, as HCl salt in saline solution, perorally and the maximum drug concentration was determined; format: ADME, organism-based, Macaca fascicularis; design: dose 25 mg/kg, route oral; conditions: cynomolgus monkey, po; summary of the method: as §1
# Mus musculus [26] = test: In vivo antitumor efficacy in nude mice by injecting a dose of 25 mg/kg, as HCl salt in saline solution, perorally and the total drug exposure was determined; format: ADME, organism-based; design: dose 25 mg/kg, route oral; conditions: po
# [27] = In vivo antitumor efficacy in nude mice by injecting a dose of 25 mg/kg, as HCl salt in saline solution, iv and the total drug exposure was determined.; format: ADME, organism-based; design: dose 25 mg/kg, route intravenous; conditions: mouse
# [28] = In vivo antitumor efficacy in nude mice by injecting a dose of 25 mg/kg, as HCl salt in solution, iv and the total drug exposure was determined. (0-24hr); format: ADME, organism-based; design: time < 24 hr, dose 25 mg/kg, route intravenous; conditions: mouse
# [29] = In vivo antitumor efficacy in cynomolgus monkeys by injecting a dose of 25 mg/kg, as HCl salt in saline solution, perorally and the total drug exposure was determined (0-8 hr); format: ADME, organism-based, Macaca fascicularis; design: time < 8 hr, dose 25 mg/kg, route oral; conditions: cynomolgus monkey, po; summary of the method: as §4
smiles,measurement,setting,value
O=C(Cc1cc[n+]([O-])cc1)N1CCN([C@H]2c3ccc(Cl)cc3CCc3cc(Br)cnc32)CC1,AUC at 8 h,[1],58100 ng·h/mL
same,IC50,[2],> 76 µM
same,bioavailability,[3],100%
same,Cmax,[4],8 µM
same,Time above IC50,Cynomolgus monkey [5],24 h
same,Time above IC50,Mus musculus [6],7 h
same,Cmax,[7],24.6 µM
same,AUC at 24 h,[8],26100 ng·h/mL
same,AUC,Mus musculus [9],35300 ng·h/mL
same,half-life,[10],1.9 h
O=C(Cc1cc[n+]([O-])cc1)N1CCN([C@@H]2c3ccc(Cl)cc3CCc3cc(Br)cnc32)CC1,AUC at 8 h,[11],9100 ng·h/mL
same,AUC at 24 h,[12],27100 ng·h/mL
same,IC50,[2],> 38 µM
same,bioavailability,[3],100%
same,Time above IC50,Mus musculus [6],7 h
same,Time above IC50,Cynomolgus monkey [13],12 h
same,Cmax,[7],25 µM
same,AUC at 24 h,[8],31900 ng·h/mL
same,Cmax,[14],1.8 µM
same,half-life,[10],1.18 h
O=C(Cc1ccncc1)N1CCN(C2c3ccc(Cl)cc3CCc3cccnc32)CC1 (stereo unspecified),IC50,[2],> 46 µM
same,AUC at 0.4 h,[15],240 ng·h/mL
same,bioavailability,[3],13%
same,AUC at 0.4 h,[16],1800 ng·h/mL
same,Time above IC50,[17],1 h
same,Cmax,[7],0.9 µM
same,half-life,[10],0.2 h
CN1CCC(CC(=O)N2CCN(C3c4ccc(Cl)cc4CCc4cc(Br)cnc43)CC2)CC1 (stereo unspecified),Cmax,[18],30 µM
same,Time above IC50,Cynomolgus monkey [19],72 h
same,IC50,[2],> 38 µM
same,AUC,Mus musculus [20],18.4 uh ml-1
same,half-life,[21],8.5 h
same,bioavailability,[3],45%
same,bioavailability,[22],100%
same,half-life,[23],8.3 h
same,Cmax,[24],4 µM
same,Cmax,[25],1.5 µM
same,AUC,Mus musculus [26],39 uh ml-1
same,AUC,[27],32900 ng·h/mL
same,AUC at 24 h,[28],40600 ng·h/mL
same,AUC at 8 h,[29],37200 ng·h/mL
